According to article PMC7096758 (Heliyon, 2020):

What was measured:
[1] = Cytotoxicity in mammalian cells; type: cell-based, BALB/c mice; details: BALB/c, mouse, bone marrow-derived macrophages (BMDM)
Procedure, shortened: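 Bone-marrow cells from BALB/c mice were differentiated for 7 days at 37 °C, 5% CO2. The medium was DMEM with 10% FBSi, 1% NEAA and 10% L929-conditioned medium. The resulting macrophages were exposed to test compound at up to 40 μM for 24 h. Viability was measured by resazurin assay. CC50 was calculated from percent viability relative to untreated control.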

L. major promastigotes = experiment: Activity against promastigotes; type: cell-based; details: Leishmania major, 24 h, read-out: IC50 L. major (P)
Procedure, shortened: (§1)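 Promastigotes of L. major MHOM/SA/85/JISH118 or L. amazonensis MHOM/BR/LTB0016 were kept at 25 °C for at most 10 passages in Schneider's with 10% FBSi, 2% human urine and 5 mM HEPES. Late-exponential cells were seeded at 3×10^6 cells/mL. They were treated 24 h with test compound (DMSO stock diluted in Schneider's), in triplicate. Controls were 0.5% DMSO and amphotericin B. Resazurin read-out; IC50 fitted.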

[2] = test system: L. infantum axenic amastigotes; experiment: Activity against axenic amastigotes; type: cell-based; details: Leishmania infantum, 24 h, read-out: IC50 L. infantum (AA)
Procedure, shortened: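 L. infantum axenic amastigotes came from parasites recently recovered from infected mouse spleen. They were kept at 37 °C, 5% CO2 in MAA with 20% iFBS, 2 mM Glutamax and 0.023 mM hemin. Cells were seeded at 1.5×10^5 per well in MAA20. Test compound was dissolved in DMSO and diluted in medium for 24 h, in triplicate. Controls were 0.5% DMSO and amphotericin B. Viability was read by resazurin fluorescence and IC50 fitted.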

[3] = test system: L. amazonensis promastigotes; experiment: Activity against promastigotes; type: cell-based; details: Leishmania amazonensis, 24 h, read-out: IC50 L. amazonensis (P)
Procedure, shortened: as §1

[4] = test system: L. infantum promastigotes; experiment: Activity against promastigotes; type: cell-based; details: Leishmania infantum, 24 h, read-out: IC50 L. infantum (P)
Procedure, shortened: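 L. infantum MHOM/MA/67/ITMAP263 promastigotes were grown at 25 °C for at most 10 passages in RPMI with 10% FBSi and 5 mM HEPES, pH 7.4. Late-exponential cells were seeded at 3×10^6 cells/mL and exposed for 24 h to test compound (DMSO stock diluted in RPMI), in triplicate. Controls were 0.5% DMSO and amphotericin B. Resazurin fluorescence gave viability and IC50 was fitted.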

[5] = test system: L. infantum intracellular amastigotes; experiment: IC50 against Leishmania intracellular amastigotes in infected macrophages; type: cell-based, Leishmania infantum; details: CC50 BMDM versus IC50 intracellular amastigotes
Procedure, shortened: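 Ratio of BMDM CC50 (resazurin, 24 h) to intracellular IC50. For IC50, BALB/c BMDM were infected 3 h with stationary-phase L. infantum promastigotes (10:1), then washed. After 24 h, test compound in DMEM was added for 24 h, with 0.5% DMSO and amphotericin B controls. Cells were fixed, DAPI/CellMask stained and imaged automatically. IC50 was derived from percent infected macrophages.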

SMILES	CC50 at 24 h [1]	IC50 (L. major promastigotes)	IC50 [2]	IC50 [3]	IC50 [4]	selectivity index [5]
C[C@@H]1[C@H](O)[C@@H](C)/C=C/C=C/C=C/C=C/C=C/C=C/C=C/[C@H](O[C@@H]2O[C@H](C)[C@@H](O)[C@H](N)[C@@H]2O)C[C@@H]2O[C@](O)(C[C@@H](O)C[C@@H](O)[C@H](O)CC[C@@H](O)C[C@@H](O)CC(=O)O[C@H]1C)C[C@H](O)[C@H]2C(=O)O [Amphotericin B, reference compound]	4.37 ± 0.97 µM	0.17 ± 0.08 µM	0.4 ± 0.3 µM	0.2 ± 0.06 µM	0.18 ± 0.09 µM	
C/C=C(\CO)C(=O)OCc1ccc2c(c1)C(=O)CC(C)(C)O2 [Compound 12a, (2,2-dimethyl-4-oxochroman-6-yl)methyl (E)-2-(hydroxymethyl)but-2-enoate]		> 20 µM		> 20 µM	> 20 µM	
C/C=C(\CO)C(=O)NCc1ccc2c(c1)C(=O)CC(C)(C)O2 [Compound 13a, (E)-N-((2,2-dimethyl-4-oxochroman-6-yl)methyl)-2-(hydroxymethyl)but-2-enamide]		> 20 µM		> 20 µM	> 20 µM	
CCCCCCCCNCc1ccc2c(c1)C(=O)CC(C)(C)O2 [Compound 13c, 2,2-dimethyl-6-((octylamino)methyl)chroman-4-one]	40.2 ± 5.7 µM		25.3 ± 2.1 µM			1.6
C/C=C/C(=O)NCc1ccc2c(c1)C(=O)CC(C)(C)N2 [Compound 14b, (E)-N-((2,2-dimethyl-4-oxo-1,2,3,4-tetrahydroquinolin-6-yl)methyl)but-2-enamide]	> 40 µM	> 20 µM		> 20 µM	> 20 µM	
C/C=C(\C)C(=O)NCc1ccc2c(c1)C(=O)CC(C)(C)N2 [Compound 14c, (E)-N-((2,2-dimethyl-4-oxo-1,2,3,4-tetrahydroquinolin-6-yl)methyl)-2-methylbut-2-enamide]	> 40 µM	> 20 µM		> 20 µM	> 20 µM	
CC(C)=CC(=O)NCc1ccc2c(c1)C(=O)CC(C)(C)N2 [Compound 14d, N-((2,2-dimethyl-4-oxo-1,2,3,4-tetrahydroquinolin-6-yl)methyl)-3-methylbut-2-enamide]	> 40 µM	> 20 µM		> 20 µM	> 20 µM	
CC1(C)CC(=O)c2cc(CNC(=O)C/C=C/c3ccccc3)ccc2N1 [Compound 14e, (E)-N-((2,2-dimethyl-4-oxo-1,2,3,4-tetrahydroquinolin-6-yl)methyl)-4-phenylbut-3-enamide]	> 40 µM	> 20 µM		10 to 20 µM		
CC1(C)CC(=O)c2cc(CNC(=O)/C=C/c3cccs3)ccc2N1 [Compound 14f, (E)-N-((2,2-dimethyl-4-oxo-1,2,3,4-tetrahydroquinolin-6-yl)methyl)-3-(thiophen-2-yl)acrylamide]	> 40 µM	> 20 µM		> 20 µM	> 20 µM	
C/C=C(\CO)C(=O)NCc1ccc2c(c1)C(=O)CC(C)(C)N2 [Compound 14g, (E)-N-((2,2-dimethyl-4-oxo-1,2,3,4-tetrahydroquinolin-6-yl)methyl)-2-(hydroxymethyl)but-2-enamide]		> 20 µM		> 20 µM	> 20 µM	
Cc1ccc(Cc2ccc3c(c2)C(=O)CC(C)(C)O3)cc1 [Compound 21, 2,2-dimethyl-6-(4-methylbenzyl)chroman-4-one]		> 20 µM		> 20 µM	> 20 µM	
